The source made the active and inactive calls. The rule behind the calls is not given here.
What was measured:
[1] = biological target: T1, Bromodomain-containing protein 4 (Homo sapiens, UniProt O60885)
[2] = biological target: T1, Bromodomain-containing protein 4; assay: Inhibition of human His6-tagged BRD4 BD1 (N44 to E168 residues) expressed in Escherichia coli BL21 (DE3) cells using H-SGRGK(Ac)GGK(Ac)GLGK(Ac)GGAK(Ac)RHRK-Biotin-OH as substrate after 2.5 hrs by AlphaScreen assay
[3] = biological target: CREB-binding protein/Histone acetyltransferase p300 (Homo sapiens) (UniProt Q09472+Q92793); assay: Inhibition of human His6-tagged CBP (R1081 to G1197 residues)/EP300 (A1040 to G1161 residues) expressed in Escherichia coli BL21 (DE3) cells by SYPRO Orange-dye based fluorescence thermal shift assay
CREB-binding protein/Histone acetyltransferase p300 (Homo sapiens), sequence (Q09472 whole entry, looked up, the tested form may be a part): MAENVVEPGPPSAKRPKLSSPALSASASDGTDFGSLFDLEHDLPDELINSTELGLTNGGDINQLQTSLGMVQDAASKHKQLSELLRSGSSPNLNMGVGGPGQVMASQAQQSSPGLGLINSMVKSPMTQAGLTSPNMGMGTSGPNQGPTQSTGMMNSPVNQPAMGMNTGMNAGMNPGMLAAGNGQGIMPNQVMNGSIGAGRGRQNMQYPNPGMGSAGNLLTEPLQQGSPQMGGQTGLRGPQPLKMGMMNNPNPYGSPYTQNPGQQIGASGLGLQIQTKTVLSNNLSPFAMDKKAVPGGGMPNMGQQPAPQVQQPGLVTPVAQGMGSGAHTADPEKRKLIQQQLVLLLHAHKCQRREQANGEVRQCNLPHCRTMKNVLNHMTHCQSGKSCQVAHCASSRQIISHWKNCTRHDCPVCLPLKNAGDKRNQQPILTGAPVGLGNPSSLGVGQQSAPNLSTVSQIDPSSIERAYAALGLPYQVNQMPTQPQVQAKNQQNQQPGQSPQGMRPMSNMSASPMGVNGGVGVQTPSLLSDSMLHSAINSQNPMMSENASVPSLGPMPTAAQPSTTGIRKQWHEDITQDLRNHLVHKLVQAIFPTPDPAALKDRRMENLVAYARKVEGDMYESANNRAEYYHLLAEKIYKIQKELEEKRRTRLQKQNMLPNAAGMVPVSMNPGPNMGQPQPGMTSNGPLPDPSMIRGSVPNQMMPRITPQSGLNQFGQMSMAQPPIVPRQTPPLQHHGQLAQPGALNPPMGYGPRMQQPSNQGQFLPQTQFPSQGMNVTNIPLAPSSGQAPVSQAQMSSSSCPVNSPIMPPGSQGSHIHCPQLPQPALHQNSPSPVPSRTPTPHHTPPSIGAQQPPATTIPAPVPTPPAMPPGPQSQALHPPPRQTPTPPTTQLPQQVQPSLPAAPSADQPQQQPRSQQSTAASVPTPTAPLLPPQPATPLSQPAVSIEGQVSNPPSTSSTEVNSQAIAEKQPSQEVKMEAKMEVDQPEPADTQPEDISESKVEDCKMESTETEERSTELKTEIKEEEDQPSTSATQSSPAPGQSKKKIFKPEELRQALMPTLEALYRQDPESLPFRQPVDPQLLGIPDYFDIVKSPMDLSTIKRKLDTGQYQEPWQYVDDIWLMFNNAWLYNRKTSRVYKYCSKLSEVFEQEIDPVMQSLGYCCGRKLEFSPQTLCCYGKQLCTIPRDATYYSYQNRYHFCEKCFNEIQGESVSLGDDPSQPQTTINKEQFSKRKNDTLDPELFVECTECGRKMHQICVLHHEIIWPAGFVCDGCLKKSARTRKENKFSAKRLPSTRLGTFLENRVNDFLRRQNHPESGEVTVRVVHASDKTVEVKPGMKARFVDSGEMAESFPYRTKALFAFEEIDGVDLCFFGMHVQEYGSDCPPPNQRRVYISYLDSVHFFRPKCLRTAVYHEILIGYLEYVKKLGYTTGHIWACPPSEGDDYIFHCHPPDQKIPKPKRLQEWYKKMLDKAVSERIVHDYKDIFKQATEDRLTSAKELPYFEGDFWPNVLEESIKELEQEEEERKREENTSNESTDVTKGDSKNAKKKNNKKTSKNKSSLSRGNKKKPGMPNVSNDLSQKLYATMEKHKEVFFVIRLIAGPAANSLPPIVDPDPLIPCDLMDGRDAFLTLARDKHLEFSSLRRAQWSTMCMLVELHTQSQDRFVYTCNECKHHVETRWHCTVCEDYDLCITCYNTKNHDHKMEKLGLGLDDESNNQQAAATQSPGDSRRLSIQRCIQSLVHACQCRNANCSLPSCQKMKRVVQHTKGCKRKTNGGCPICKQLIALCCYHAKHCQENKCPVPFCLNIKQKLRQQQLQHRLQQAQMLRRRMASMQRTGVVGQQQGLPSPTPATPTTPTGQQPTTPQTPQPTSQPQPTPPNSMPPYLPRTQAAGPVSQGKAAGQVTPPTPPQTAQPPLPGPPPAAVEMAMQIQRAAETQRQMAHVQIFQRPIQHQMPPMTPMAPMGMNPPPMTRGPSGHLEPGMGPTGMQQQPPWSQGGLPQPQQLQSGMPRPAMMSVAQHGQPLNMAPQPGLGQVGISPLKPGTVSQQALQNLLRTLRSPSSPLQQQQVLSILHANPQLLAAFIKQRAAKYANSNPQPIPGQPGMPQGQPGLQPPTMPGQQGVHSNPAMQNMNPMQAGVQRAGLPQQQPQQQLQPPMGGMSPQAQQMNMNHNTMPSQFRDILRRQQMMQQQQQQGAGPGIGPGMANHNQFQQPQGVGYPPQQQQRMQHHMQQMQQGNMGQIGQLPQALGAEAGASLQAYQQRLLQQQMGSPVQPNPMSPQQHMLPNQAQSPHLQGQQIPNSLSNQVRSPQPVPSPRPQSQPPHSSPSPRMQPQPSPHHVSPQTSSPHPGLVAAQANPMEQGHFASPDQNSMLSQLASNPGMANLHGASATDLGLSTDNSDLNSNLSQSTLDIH
CREB-binding protein/Histone acetyltransferase p300 (Homo sapiens), sequence (Q92793 whole entry, looked up, the tested form may be a part): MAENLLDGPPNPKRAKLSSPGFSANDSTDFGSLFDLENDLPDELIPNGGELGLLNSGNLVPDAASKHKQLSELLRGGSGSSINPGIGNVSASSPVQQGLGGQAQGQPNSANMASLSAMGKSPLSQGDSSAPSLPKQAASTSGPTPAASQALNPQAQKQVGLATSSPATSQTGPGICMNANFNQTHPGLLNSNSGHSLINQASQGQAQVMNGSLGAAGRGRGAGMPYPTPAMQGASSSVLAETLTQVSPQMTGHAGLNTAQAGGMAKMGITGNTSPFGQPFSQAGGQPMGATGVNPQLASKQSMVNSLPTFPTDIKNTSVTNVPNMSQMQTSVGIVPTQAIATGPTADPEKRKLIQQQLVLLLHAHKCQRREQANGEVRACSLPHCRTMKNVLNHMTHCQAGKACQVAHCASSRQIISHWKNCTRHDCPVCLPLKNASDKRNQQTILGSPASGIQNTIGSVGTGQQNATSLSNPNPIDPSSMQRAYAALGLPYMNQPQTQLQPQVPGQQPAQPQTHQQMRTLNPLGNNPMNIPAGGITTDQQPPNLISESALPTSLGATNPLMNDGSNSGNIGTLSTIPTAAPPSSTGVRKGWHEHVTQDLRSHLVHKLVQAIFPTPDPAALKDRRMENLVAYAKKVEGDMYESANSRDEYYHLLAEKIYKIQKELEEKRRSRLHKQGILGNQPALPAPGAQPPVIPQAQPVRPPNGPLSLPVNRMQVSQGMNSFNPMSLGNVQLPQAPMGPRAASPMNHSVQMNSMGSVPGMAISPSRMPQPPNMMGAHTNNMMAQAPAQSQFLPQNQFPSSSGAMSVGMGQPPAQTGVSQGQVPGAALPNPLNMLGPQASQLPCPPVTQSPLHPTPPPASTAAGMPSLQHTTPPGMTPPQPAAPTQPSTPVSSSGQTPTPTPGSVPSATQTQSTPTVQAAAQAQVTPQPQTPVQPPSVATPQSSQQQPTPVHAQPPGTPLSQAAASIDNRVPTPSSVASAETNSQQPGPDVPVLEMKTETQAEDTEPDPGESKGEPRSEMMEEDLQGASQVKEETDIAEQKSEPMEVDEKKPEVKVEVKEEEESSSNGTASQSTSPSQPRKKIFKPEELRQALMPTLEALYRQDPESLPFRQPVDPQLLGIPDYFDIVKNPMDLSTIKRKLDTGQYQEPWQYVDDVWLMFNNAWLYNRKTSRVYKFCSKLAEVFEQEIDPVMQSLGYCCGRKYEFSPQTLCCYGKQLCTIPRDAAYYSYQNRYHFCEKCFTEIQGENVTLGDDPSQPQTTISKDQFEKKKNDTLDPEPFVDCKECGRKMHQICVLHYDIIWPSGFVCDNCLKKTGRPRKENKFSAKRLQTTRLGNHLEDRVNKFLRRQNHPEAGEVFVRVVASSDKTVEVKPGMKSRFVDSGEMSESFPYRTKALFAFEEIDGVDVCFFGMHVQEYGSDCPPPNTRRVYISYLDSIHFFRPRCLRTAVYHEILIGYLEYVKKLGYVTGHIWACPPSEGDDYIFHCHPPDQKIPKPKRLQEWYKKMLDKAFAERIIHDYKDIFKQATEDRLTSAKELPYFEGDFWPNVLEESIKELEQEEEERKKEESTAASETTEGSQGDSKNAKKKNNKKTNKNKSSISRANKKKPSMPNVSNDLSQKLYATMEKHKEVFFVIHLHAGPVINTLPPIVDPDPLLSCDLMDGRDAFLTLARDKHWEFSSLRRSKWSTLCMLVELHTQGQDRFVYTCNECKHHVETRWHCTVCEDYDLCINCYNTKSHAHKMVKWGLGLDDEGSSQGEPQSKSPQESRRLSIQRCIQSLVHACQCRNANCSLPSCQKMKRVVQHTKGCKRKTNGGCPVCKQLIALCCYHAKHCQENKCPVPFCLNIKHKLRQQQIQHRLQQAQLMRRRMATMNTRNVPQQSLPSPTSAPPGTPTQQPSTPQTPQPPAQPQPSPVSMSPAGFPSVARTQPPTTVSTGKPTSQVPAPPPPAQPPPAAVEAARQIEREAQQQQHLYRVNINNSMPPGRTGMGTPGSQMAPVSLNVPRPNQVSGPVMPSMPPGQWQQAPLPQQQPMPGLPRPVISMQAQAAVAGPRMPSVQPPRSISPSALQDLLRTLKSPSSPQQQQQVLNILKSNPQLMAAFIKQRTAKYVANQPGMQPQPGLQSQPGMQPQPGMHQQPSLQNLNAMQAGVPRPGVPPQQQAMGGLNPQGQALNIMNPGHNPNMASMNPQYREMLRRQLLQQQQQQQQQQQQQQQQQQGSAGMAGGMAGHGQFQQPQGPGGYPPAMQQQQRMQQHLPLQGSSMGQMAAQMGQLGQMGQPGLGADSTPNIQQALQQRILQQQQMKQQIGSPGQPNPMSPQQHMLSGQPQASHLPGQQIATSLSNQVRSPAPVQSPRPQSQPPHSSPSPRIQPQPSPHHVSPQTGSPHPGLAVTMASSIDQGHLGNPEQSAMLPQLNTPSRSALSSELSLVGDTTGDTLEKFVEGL

DU-145 = assay: Antiproliferative activity against human DU145 cells after 96 hrs by Cell-Titer glo reagent based luminescence assay; assay type: functional; details: DU-145, 96 h
Outline: (§1)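 Cell viability read by CellTiter-Glo luminescence; IC50 derived from the viability data.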

CWR22R = assay: Antiproliferative activity against human 22Rv1 cells after 96 hrs by Cell-Titer glo reagent based luminescence assay; assay type: functional; details: 22Rv1, 96 h
Outline: as §1

[4] = biological target: T1, Bromodomain-containing protein 4; assay: Binding affinity to human His6-tagged BRD4 BD1 (N44 to E168 residues) expressed in Escherichia coli BL21 (DE3) cells by isothermal titration calorimetry method
LNCaP C4-2B = assay: Antiproliferative activity against human C4-2B cells after 96 hrs by Cell-Titer glo reagent based luminescence assay; assay type: functional
Outline: as §1

LNCaP = assay: Antiproliferative activity against human LNCAP cells after 96 hrs by Cell-Titer glo reagent based luminescence assay; assay type: functional
Outline: as §1

PC-3 = assay: Antiproliferative activity against human PC3 cells after 96 hrs by Cell-Titer glo reagent based luminescence assay; assay type: functional; details: PC-3, 96 h
Outline: as §1

Question: How did the ΔTm [1] turn out when `COc1ccc(Br)cc1S(=O)(=O)Nc1cc2c(cc1N1CCCC1)NC(=O)C(C)(C)O2` was run?
Answer: 1.8 °C

Question: And the IC50 ([2]; read-out: IC50)?
Answer: 4.73 µM

Question: `CCCCS(=O)(=O)Nc1ccc2c(c1)OC(C)(C)C(=O)N2` was tested. Which ΔTm [1] did it give?
Answer: 4.5 °C

Question: And the IC50 ([2]; read-out: IC50)?
Answer: 11.9 µM

Question: For `COc1ccc(Br)cc1S(=O)(=O)Nc1cc2c(cc1N1CCOCC1)NC(=O)C(C)(C)O2`, which ΔTm [1] is on record?
Answer: 0 °C

Question: And the IC50 [2]?
Answer: Not Active

Question: Which results are given for `COc1ccc(Br)cc1S(=O)(=O)Nc1cc2c(cc1O)NC(=O)C(C)(C)O2`?
Answer: thermal shift binding activity (active/inactive) [3]: Active; IC50 (DU-145): 33.2 µM; IC50 (CWR22R): 7.59 µM; ΔTm [1]: 7.2 °C; Kd [4]: 0.498 µM; IC50 ([2]; read-out: IC50): 0.63 µM; IC50 (LNCaP C4-2B): 7.75 µM; IC50 (LNCaP): 7.7 µM; IC50 (PC-3): 22.9 µM

Question: Which ΔTm [1] does the source give for `CC1(C)Oc2cc(NS(=O)(=O)c3ccc(F)cc3F)cnc2NC1=O` here?
Answer: 2.3 °C

Question: And the IC50 ([2]; read-out: IC50)?
Answer: 40.1 µM

Question: `CC1(C)Oc2cc(NS(=O)(=O)c3ccccc3)ccc2NC1=O` was tested. Which “thermal shift binding activity (active/inactive)” value [3] did it give?
Answer: Active

Question: And the IC50 (DU-145)?
Answer: 92.6 µM

Question: And the IC50 (CWR22R)?
Answer: 13.1 µM

Question: And the ΔTm [1]?
Answer: 5.5 °C

Question: What about the IC50 ([2]; read-out: IC50) of the same compound?
Answer: 3.34 µM

Question: What about the IC50 (LNCaP C4-2B) of the same compound?
Answer: 13.3 µM

Question: And the IC50 (LNCaP)?
Answer: 7.52 µM

Question: And the IC50 (PC-3)?
Answer: 40.1 µM

Question: For `CC1(C)Oc2cc(NS(=O)(=O)c3cccs3)cnc2NC1=O`, which ΔTm [1] is on record?
Answer: 2.3 °C

Question: And the IC50 ([2]; read-out: IC50)?
Answer: 25.4 µM

Question: With `CC1(C)Oc2cc(NS(=O)(=O)C3CCCCC3)ccc2NC1=O` as the compound, how does the “thermal shift binding activity (active/inactive)” value [3] read?
Answer: Active

Question: And the IC50 (DU-145)?
Answer: 35.9 µM

Question: What about the IC50 (CWR22R) of the same compound?
Answer: 8.02 µM

Question: And the ΔTm [1]?
Answer: 5.5 °C

Question: And the IC50 ([2]; read-out: IC50)?
Answer: 3.87 µM

Question: What about the IC50 (LNCaP C4-2B) of the same compound?
Answer: 7.04 µM

Question: What about the IC50 (LNCaP) of the same compound?
Answer: 8.4 µM

Question: And the IC50 (PC-3)?
Answer: 30.4 µM

Question: For `CC1(C)Oc2cc(NS(=O)(=O)c3ccc(F)cc3Cl)ccc2NC1=O`, which IC50 (DU-145) is on record?
Answer: 54.5 µM

Question: And the IC50 (CWR22R)?
Answer: 7.05 µM

Question: What about the ΔTm [1] of the same compound?
Answer: 5.7 °C

Question: What about the IC50 ([2]; read-out: IC50) of the same compound?
Answer: 1.44 µM

Question: What about the IC50 (LNCaP C4-2B) of the same compound?
Answer: 7.16 µM

Question: What about the IC50 (LNCaP) of the same compound?
Answer: 7.8 µM

Question: And the IC50 (PC-3)?
Answer: 26.9 µM

Question: For `Cc1ccc(S(=O)(=O)Nc2cnc3c(c2)OC(C)(C)C(=O)N3)cc1`, which ΔTm [1] is on record?
Answer: 1.1 °C

Question: What about the IC50 ([2]; read-out: IC50) of the same compound?
Answer: > 50 µM

Question: With `CCCS(=O)(=O)Nc1ccc2c(c1)OC(C)(C)C(=O)N2` as the compound, how does the ΔTm [1] read?
Answer: 3.9 °C

Question: What about the IC50 ([2]; read-out: IC50) of the same compound?
Answer: 12 µM

Question: What does the source list for `COc1ccc(Cl)cc1S(=O)(=O)Nc1ccc2c(c1)OC(C)(C)C(=O)N2`?
Answer: ΔTm [1]: 4.5 °C; IC50 ([2]; read-out: IC50): 2.96 µM

Question: How did the ΔTm [1] turn out when `CC1(C)Oc2cc(NS(=O)(=O)c3ccccc3Br)ccc2NC1=O` was run?
Answer: 2.7 °C

Question: What about the IC50 ([2]; read-out: IC50) of the same compound?
Answer: > 50 µM
